Data as given in ChEMBL document CHEMBL3232842, “Synthesis and pharmacological evaluation of novel limonin derivatives as anti-inflammatory and analgesic agents with high water solubility” (Bioorg Med Chem Lett, 2014).
Calls of active or inactive are those of the source. The rule behind the calls is not given here.

Legend:
[1] = system: Mus musculus; assay: Analgesic activity in mouse assessed as inhibition of acetic acid-induced writhing at 200 mg/kg, ig administered 1 hr before acetic acid challenge measured after 15 mins; type: functional; settings: po, route intragastric
How it was run: (§1)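 Mice dosed by gavage with compound suspended in 0.5% CMC-Na; the model group got vehicle only. 1 h later, 0.7% acetic acid in saline was injected i.p. at 0.1 ml/10 g body weight. Writhes were counted 15 min after the stimulus. Results are mean ± SEM, n = 8.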

[2] = Equilibrium solubility of the compound by classical saturation shake flask method; type: physicochemical
How it was run: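 Equilibrium solubility measured by the classical saturation shake-flask method.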

[3] = system: Mus musculus; assay: Analgesic activity in mouse assessed as inhibition of acetic acid-induced writhing at 70 mg/kg, ig administered 1 hr before acetic acid challenge measured after 15 mins; type: functional; settings: po, route intragastric; how it was run: as §1
[4] = system: Mus musculus; assay: Antiinflammatory activity in mouse assessed as xylene-induced ear swollen extent at 100 mg/kg, ig administered 90 mins prior to xylene challenge measured after 30 mins (reference value: 132.8 +/-16.3%); type: functional; settings: route intragastric
How it was run: (§2)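 Mice were given compound by gavage as a suspension in 0.5% CMC-Na; the vehicle group got 0.5% CMC-Na. 90 min later, 25 µl xylene was applied to both surfaces of the right ear, with the left ear as control. Mice were killed 30 min later. 8 mm punches were taken from both ears and weighed, and swelling was expressed relative to the left ear weight. Results are mean ± SEM, n = 8.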

[5] = system: Mus musculus; assay: Antiinflammatory activity in mouse assessed as inhibition of xylene-induced ear swelling at 100 mg/kg, ig administered 90 mins prior to xylene challenge measured after 30 mins; type: functional; settings: po, route intragastric; how it was run: as §2
[6] = Dissociation constant, pKa of the compound; type: physicochemical
[7] = Partition coefficient, log D of the compound at pH 7.4; type: physicochemical; settings: octanol/water
[8] = Intrinsic aqueous solubility of the compound; type: physicochemical; settings: read-out: Intrinsic_solubility
How it was run: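 Determined on a Gemini Profiler by potentiometric titration (Avdeef–Bucher method), which also gave pKa; logD at pH 7.4.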

[9] = system: Mus musculus; assay: Analgesic activity in mouse assessed as increase in tail-curl latency time at 100 mg/kg, ig measured after 30 to 90 mins by tail-immersion test; type: functional, organism-based; design: dose 100 mg/kg
How it was run: (§3)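 Mice dosed by gavage with 100 mg/kg suspended in 0.5% CMC-Na. Tail-curl latency in the tail-immersion test was recorded before dosing and at 30, 60, 90 and 120 min afterward. Results are given as mean ± SEM (n = 8), with one-way ANOVA against control.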

[10] = system: Mus musculus; assay: Analgesic activity in mouse assessed as increase in tail-curl latency time at 100 mg/kg, ig measured after 60 mins by tail-immersion test; type: functional, organism-based; design: dose 100 mg/kg; how it was run: as §3
[11] = system: Mus musculus; assay: Analgesic activity in mouse assessed as increase in tail-curl latency time at 100 mg/kg, ig measured after 30 to 120 mins by tail-immersion test; type: functional, organism-based; design: dose 100 mg/kg; how it was run: as §3
[12] = system: Mus musculus; assay: Analgesic activity in mouse assessed as increase in tail-curl latency time at 100 mg/kg, ig measured after 90 mins by tail-immersion test; type: functional, organism-based; design: dose 100 mg/kg; how it was run: as §3
[13] = species: Mus musculus; assay: animal or person; settings: Ear, po, read-out: INH

CC(=O)Oc1ccccc1C(=O)O [ASPIRIN]
inhibition in vivo at 200 mg/kg [1]: 71.8%

CC1(C)O[C@H]2CC(=O)OC[C@]23[C@H]2CC[C@@]4(C)[C@H](c5ccoc5)OC(=O)[C@H]5O[C@]54[C@]2(C)C(=O)C[C@@H]13 [LIMONIN]
solubility thermodynamic [2]: < 5 µg/mL
inhibition in vivo at 70 mg/kg [3]: 45.9%
Ear swelling extent [4]: 89.3%
inhibition in vivo at 100 mg/kg [5]: 32.7%

CC1(C)O[C@H]2CC(=O)OC[C@]23[C@H]2CC[C@@]4(C)[C@H](c5ccoc5)OC(=O)[C@H]5O[C@]54[C@]2(C)/C(=N\OCCN2CCCCC2)C[C@@H]13.Cl
pKa [6]: 8.87
logD [7]: 0.44
solubility [8]: 25300 µg/mL
inhibition in vivo at 70 mg/kg [3]: 70.5%
Activity [9]: Active
Activity [10]: Active
Ear swelling extent [4]: 60.1%
inhibition in vivo at 100 mg/kg [5]: 54.8%

CC1(C)O[C@H]2CC(=O)OC[C@]23[C@H]2CC[C@@]4(C)[C@H](c5ccoc5)OC(=O)[C@H]5O[C@]54[C@]2(C)/C(=N\OCCN2CCOCC2)C[C@@H]13.Cl
pKa [6]: 6.11
logD [7]: 2.45
solubility [8]: 4500 µg/mL
inhibition in vivo at 70 mg/kg [3]: 58%
Activity [9]: Active
Ear swelling extent [4]: 62.4%
inhibition in vivo at 100 mg/kg [5]: 53%

CCN(CC)CCO/N=C1/C[C@H]2C(C)(C)O[C@H]3CC(=O)OC[C@]32[C@H]2CC[C@]3(C)C(=CC(=O)O[C@H]3c3ccoc3)[C@]12C.Cl
pKa [6]: 9.49
logD [7]: 0.57
solubility [8]: 1900 µg/mL
inhibition in vivo at 70 mg/kg [3]: 33.2%
Activity [10]: Active
Ear swelling extent [4]: 108.2%
inhibition in vivo at 100 mg/kg [5]: 18.4%

CC1(C)O[C@H]2CC(=O)OC[C@@]23[C@H]1CC(=O)[C@@]1(C)C2=CC(=O)O[C@H](c4ccoc4)[C@]2(C)CC[C@@H]13 [DESOXYLIMONIN]
solubility thermodynamic [2]: < 5 µg/mL
inhibition in vivo at 70 mg/kg [3]: 24.6%
Ear swelling extent [4]: 111.7%
inhibition in vivo at 100 mg/kg [5]: 15.9%
Activity [11]: inactive

CN(C)CCCO/N=C1/C[C@H]2C(C)(C)O[C@H]3CC(=O)OC[C@]32[C@H]2CC[C@@]3(C)[C@H](c4ccoc4)OC(=O)[C@H]4O[C@]43[C@]12C.Cl
pKa [6]: 9.28
logD [7]: 0.37
solubility [8]: 9600 µg/mL
inhibition in vivo at 70 mg/kg [3]: 64.1%
Activity [9]: Active
Ear swelling extent [4]: 71.6%
inhibition in vivo at 100 mg/kg [5]: 46.1%

CN(C)CCO/N=C1/C[C@H]2C(C)(C)O[C@H]3CC(=O)OC[C@]32[C@H]2CC[C@]3(C)C(=CC(=O)O[C@H]3c3ccoc3)[C@]12C.Cl
pKa [6]: 8.88
logD [7]: 0.32
solubility [8]: 28900 µg/mL
inhibition in vivo at 70 mg/kg [3]: 30%
Activity [10]: Active
Ear swelling extent [4]: 100.2%
inhibition in vivo at 100 mg/kg [5]: 24.6%

CC1(C)O[C@H]2CC(=O)OC[C@]23[C@H]2CC[C@]4(C)C(=CC(=O)O[C@H]4c4ccoc4)[C@]2(C)/C(=N\OCCN2CCOCC2)C[C@@H]13.Cl
pKa [6]: 6.84
logD [7]: 2.52
solubility [8]: 2100 µg/mL
inhibition in vivo at 70 mg/kg [3]: 50%
Activity [10]: Active
Ear swelling extent [4]: 96.1%
inhibition in vivo at 100 mg/kg [5]: 27.6%

CC1(C)O[C@H]2CC(=O)OC[C@]23[C@H]2CC[C@]4(C)C(=CC(=O)O[C@H]4c4ccoc4)[C@]2(C)/C(=N\OCCN2CCCCC2)C[C@@H]13.Cl
pKa [6]: 8.52
logD [7]: 0.81
solubility [8]: 19800 µg/mL
inhibition in vivo at 70 mg/kg [3]: 44.3%
Activity [10]: Active
Ear swelling extent [4]: 99.1%
inhibition in vivo at 100 mg/kg [5]: 25.4%

CCN(CC)CCO/N=C1/C[C@H]2C(C)(C)O[C@H]3CC(=O)OC[C@]32[C@H]2CC[C@@]3(C)[C@H](c4ccoc4)OC(=O)[C@H]4O[C@]43[C@]12C.Cl
pKa [6]: 9.17
logD [7]: 0.26
solubility [8]: 14500 µg/mL
inhibition in vivo at 70 mg/kg [3]: 80%
Activity [9]: Active
Activity [12]: Active
Ear swelling extent [4]: 32.6%
inhibition in vivo at 100 mg/kg [5]: 75.5%

COc1ccc2cc([C@H](C)C(=O)O)ccc2c1 [NAPROXEN]
inhibition in vivo at 150 mg/kg [13]: 36.6%

CN(C)CCCO/N=C1/C[C@H]2C(C)(C)O[C@H]3CC(=O)OC[C@]32[C@H]2CC[C@]3(C)C(=CC(=O)O[C@H]3c3ccoc3)[C@]12C.Cl
pKa [6]: 9.39
logD [7]: 0.19
solubility [8]: 9400 µg/mL
inhibition in vivo at 70 mg/kg [3]: 60.7%
Activity [10]: Active
Ear swelling extent [4]: 97.8%
inhibition in vivo at 100 mg/kg [5]: 26.4%

CN(C)CCO/N=C1/C[C@H]2C(C)(C)O[C@H]3CC(=O)OC[C@]32[C@H]2CC[C@@]3(C)[C@H](c4ccoc4)OC(=O)[C@H]4O[C@]43[C@]12C.Cl
pKa [6]: 8.78
logD [7]: 0.59
solubility [8]: 17800 µg/mL
inhibition in vivo at 70 mg/kg [3]: 68.6%
Activity [9]: Active
Ear swelling extent [4]: 72.4%
inhibition in vivo at 100 mg/kg [5]: 45.5%
